# Entries after “also recorded” stand apart in the source; their conditions may differ.
# Key:
# [1] = Phase I dose escalation: dose limiting toxicities, MTD and CTCAE 3.0 toxicities; assay type: in vivo, human
# Method in brief: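 Adults (>18 y) had refractory solid tumors, ECOG ≤2 and adequate marrow, hepatic and renal function. Test compound in 5% dextrose (0.05–0.5 mg/mL) was given as a 1-h IV infusion daily × 5 every 21 days, within 4 h of reconstitution. Premedication was oral dexamethasone, ondansetron, loratadine, famotidine and diphenhydramine. […] DLTs were assessed in cycle 1 by CTCAE v3.0. MTD was the level below that giving DLT in ≥2 patients.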
# [2] = test system: refractory solid malignancies; test: Tumor response per RECIST v1.0; assay type: in vivo, human
# UGT1A8 = details: cited from earlier work
# [3] = CTCAE related toxicities, Blood/bone marrow
# [4] = CTCAE related toxicities, Cardiac general
# [5] = CTCAE related toxicities, Constitutional symptoms
# [6] = CTCAE related toxicities, Dermatology/skin
# [7] = CTCAE related toxicities, Gastrointestinal
# [8] = CTCAE related toxicities, Hemorrhage/bleeding
# [9] = CTCAE related toxicities, Infection
# [10] = CTCAE related toxicities, Metabolic/laboratory
# [11] = CTCAE related toxicities, Musculoskeletal
# [12] = CTCAE related toxicities, Neurology
# [13] = CTCAE related toxicities, Pulmonary
structure (smiles),measurement,setting,value
"CC[C@@]1(O)C(=O)OCc2c1cc1n(c2=O)Cc2c-1nc1ccc(O)cc1c2[Si](C)(C)C(C)(C)C [AR-67, 7-t-butyldimethylsilyl-10-hydroxycamptothecin]",Common Grade 3 and 4 toxicities: anemia,"[1]; 26 patients, all dosage levels",11.5%
same,Common Grade 3 and 4 toxicities: fatigue,"[1]; 26 patients, all dosage levels",15.4%
same,Common Grade 3 and 4 toxicities: leukopenia (leukocytopenia),"[1]; 26 patients, all dosage levels",23%
same,Common Grade 3 and 4 toxicities: neutropenia,"[1]; 26 patients, all dosage levels",11.5%
same,Common Grade 3 and 4 toxicities: thrombocytopenia,"[1]; 26 patients, all dosage levels",15.4%
same,Diarrhea,"[1]; 26 patients, all dosage levels",No diarrhea; also recorded: none of the patients experienced
same,Infusion related allergic (hypersensitivity) reactions,"[1]; 26 patients, premedicated, cremophor-ethanol formulation",none of the patients experienced; also recorded: no patients exhibited hypersensitivity reactions
same,"Hemoglobin, Grade 1",[1]; [3],8
same,"Hemoglobin, Grade 2",[1]; [3],12
same,"Hemoglobin, Grade 3",[1]; [3],6
same,"Hemoglobin, Grade 4",[1]; [3],0
same,"Hemoglobin, Total",[1]; [3],26
same,"Leukocytes (total WBC), Grade 1",[1]; [3],18
same,"Leukocytes (total WBC), Grade 2",[1]; [3],15
same,"Leukocytes (total WBC), Grade 3",[1]; [3],8
same,"Leukocytes (total WBC), Grade 4",[1]; [3],0
same,"Leukocytes (total WBC), Total",[1]; [3],41
same,"Monocytopenia, Grade 1",[1]; [3],0
same,"Monocytopenia, Grade 2",[1]; [3],0
same,"Monocytopenia, Grade 3",[1]; [3],0
same,"Monocytopenia, Grade 4",[1]; [3],1
same,"Monocytopenia, Total",[1]; [3],1
same,"Neutrophils/granulocytes (ANC/AGC), Grade 1",[1]; [3],3
same,"Neutrophils/granulocytes (ANC/AGC), Grade 2",[1]; [3],10
same,"Neutrophils/granulocytes (ANC/AGC), Grade 3",[1]; [3],5
same,"Neutrophils/granulocytes (ANC/AGC), Grade 4",[1]; [3],1
same,"Neutrophils/granulocytes (ANC/AGC), Total",[1]; [3],19
same,"Platelets, Grade 2",[1]; [3],8
same,"Platelets, Grade 3",[1]; [3],9
same,"Hypotension, Grade 1",[1]; [4],0
same,"Hypotension, Grade 2",[1]; [4],1
same,"Hypotension, Grade 3",[1]; [4],0
same,"Hypotension, Grade 4",[1]; [4],0
same,"Hypotension, Total",[1]; [4],1
same,"Fatigue (asthenia, lethargy, malaise), Grade 1",[1]; [5],4
same,"Fatigue (asthenia, lethargy, malaise), Grade 3",[1]; [5],8
same,"Fatigue (asthenia, lethargy, malaise), Grade 4",[1]; [5],0
same,"Fatigue (asthenia, lethargy, malaise), Total",[1]; [5],26
same,"Fever (in the absence of neutropenia), Grade 1",[1]; [5],0
same,"Fever (in the absence of neutropenia), Grade 2",[1]; [5],1
same,"Fever (in the absence of neutropenia), Grade 3",[1]; [5],0
same,"Fever (in the absence of neutropenia), Grade 4",[1]; [5],0
same,"Fever (in the absence of neutropenia), Total",[1]; [5],1
same,"Insomnia, Grade 1",[1]; [5],2
same,"Insomnia, Grade 2",[1]; [5],5
same,"Insomnia, Grade 3",[1]; [5],0
same,"Insomnia, Grade 4",[1]; [5],0
same,"Insomnia, Total",[1]; [5],7
same,"Weight loss, Grade 1",[1]; [5],2
same,"Weight loss, Grade 2",[1]; [5],0
same,"Weight loss, Grade 3",[1]; [5],0
same,"Weight loss, Grade 4",[1]; [5],0
same,"Weight loss, Total",[1]; [5],2
same,"Nail changes, Grade 1",[1]; [6],1
same,"Nail changes, Grade 2",[1]; [6],0
same,"Nail changes, Grade 3",[1]; [6],0
same,"Nail changes, Grade 4",[1]; [6],0
same,"Nail changes, Total",[1]; [6],1
same,"Pruritus/itching/Dry skin/Flushing, Grade 2",[1]; [6],0
same,"Pruritus/itching/Dry skin/Flushing, Grade 3",[1]; [6],0
same,"Pruritus/itching/Dry skin/Flushing, Grade 4",[1]; [6],0
same,"Pruritus/itching/Dry skin/Flushing, Total",[1]; [6],7
same,"Rash/desquamation, Grade 1",[1]; [6],2
same,"Rash/desquamation, Grade 2",[1]; [6],1
same,"Rash/desquamation, Grade 3",[1]; [6],0
same,"Rash/desquamation, Grade 4",[1]; [6],0
same,"Rash/desquamation, Total",[1]; [6],3
same,"Anorexia/Taste Alteration, Grade 1",[1]; [7],4
same,"Anorexia/Taste Alteration, Grade 3",[1]; [7],1
same,"Anorexia/Taste Alteration, Grade 4",[1]; [7],0
same,"Anorexia/Taste Alteration, Total",[1]; [7],12
same,"Constipation/Dehydration, Grade 1",[1]; [7],6
same,"Constipation/Dehydration, Grade 2",[1]; [7],8
same,"Constipation/Dehydration, Grade 3",[1]; [7],0
same,"Constipation/Dehydration, Grade 4",[1]; [7],0
same,"Mucositis/stomatitis, Grade 1",[1]; [7],2
same,"Mucositis/stomatitis, Grade 2",[1]; [7],0
same,"Mucositis/stomatitis, Grade 3",[1]; [7],0
same,"Mucositis/stomatitis, Grade 4",[1]; [7],0
same,"Mucositis/stomatitis, Total",[1]; [7],2
same,"Nausea, Grade 2",[1]; [7],0
same,"Nausea, Grade 3",[1]; [7],0
same,"Nausea, Grade 4",[1]; [7],0
same,"Hemorrhage, GI - Duodenum, Grade 1",[1]; [8],0
same,"Hemorrhage, GI - Duodenum, Grade 2",[1]; [8],0
same,"Hemorrhage, GI - Duodenum, Grade 3",[1]; [8],1
same,"Hemorrhage, GI - Duodenum, Grade 4",[1]; [8],0
same,"Hemorrhage, GI - Duodenum, Total",[1]; [8],1
same,"Febrile neutropenia, Grade 1",[1]; [9],0
same,"Febrile neutropenia, Grade 2",[1]; [9],0
same,"Febrile neutropenia, Grade 3",[1]; [9],1
same,"Febrile neutropenia, Grade 4",[1]; [9],2
same,"Febrile neutropenia, Total",[1]; [9],3
same,"Infection - ANC grade 0–2, Grade 1",[1]; [9],3
same,"Infection - ANC grade 0–2, Grade 2",[1]; [9],4
same,"Infection - ANC grade 0–2, Grade 3",[1]; [9],0
same,"Infection - ANC grade 0–2, Grade 4",[1]; [9],2
same,"Infection - ANC grade 0–2, Total",[1]; [9],9
same,"Infection with unknown ANC, Grade 1",[1]; [9],2
same,"Infection with unknown ANC, Grade 2",[1]; [9],1
same,"Infection with unknown ANC, Grade 3",[1]; [9],0
same,"Infection with unknown ANC, Grade 4",[1]; [9],0
same,"Infection with unknown ANC, Total",[1]; [9],3
same,"ALT, SGPT, Alkaline Phosphatase, Grade 1",[1]; [10],8
same,"ALT, SGPT, Alkaline Phosphatase, Grade 2",[1]; [10],0
same,"ALT, SGPT, Alkaline Phosphatase, Grade 3",[1]; [10],0
same,"ALT, SGPT, Alkaline Phosphatase, Grade 4",[1]; [10],0
same,"ALT, SGPT, Alkaline Phosphatase, Total",[1]; [10],8
same,"Electrolyte abnormalities, Grade 1",[1]; [10],8
same,"Electrolyte abnormalities, Grade 2",[1]; [10],0
same,"Electrolyte abnormalities, Grade 3",[1]; [10],0
same,"Electrolyte abnormalities, Grade 4",[1]; [10],0
same,"Electrolyte abnormalities, Total",[1]; [10],8
same,"Extremity-lower (gait/walking), Grade 1",[1]; [11],1
same,"Extremity-lower (gait/walking), Grade 2",[1]; [11],0
same,"Extremity-lower (gait/walking), Grade 3",[1]; [11],0
same,"Extremity-lower (gait/walking), Grade 4",[1]; [11],0
same,"Extremity-lower (gait/walking), Total",[1]; [11],1
same,"Muscle weakness – Lower extremity, Grade 1",[1]; [11],0
same,"Muscle weakness – Lower extremity, Grade 2",[1]; [11],3
same,"Muscle weakness – Lower extremity, Grade 3",[1]; [11],1
same,"Muscle weakness – Lower extremity, Grade 4",[1]; [11],0
same,"Muscle weakness – Lower extremity, Total",[1]; [11],4
same,"Dizziness, Grade 1",[1]; [12],0
same,"Dizziness, Grade 2",[1]; [12],1
same,"Dizziness, Grade 3",[1]; [12],0
same,"Dizziness, Grade 4",[1]; [12],0
same,"Dizziness, Total",[1]; [12],1
same,"Neuropathy: sensory, Grade 1",[1]; [12],1
same,"Neuropathy: sensory, Grade 2",[1]; [12],0
same,"Neuropathy: sensory, Grade 3",[1]; [12],0
same,"Neuropathy: sensory, Grade 4",[1]; [12],0
same,"Neuropathy: sensory, Total",[1]; [12],1
same,"Dyspnea, Grade 1",[1]; [13],1
same,"Dyspnea, Grade 2",[1]; [13],0
same,"Dyspnea, Grade 3",[1]; [13],0
same,"Dyspnea, Grade 4",[1]; [13],0
same,"Dyspnea, Total",[1]; [13],1
same,"Hiccoughs (hiccups, singultus), Grade 1",[1]; [13],2
same,"Hiccoughs (hiccups, singultus), Grade 2",[1]; [13],1
same,"Hiccoughs (hiccups, singultus), Grade 3",[1]; [13],0
same,"Hiccoughs (hiccups, singultus), Grade 4",[1]; [13],0
same,"Hiccoughs (hiccups, singultus), Total",[1]; [13],3
same,DLT per Cohort,"[1]; Level 5.5, 7.5 mg/m2/day daily × 5, n=7, cycle 1",one of seven
same,DLT per Cohort,"[1]; Level 6, 8.9 mg/m2/day daily × 5, n=4, cycle 1",two of four
same,Day of ANC and platelet nadir,"[1]; MTD level, cycle 1, recovered prior to day 22",10 to 14 days
same,maximum tolerated dosage (MTD),"[1]; iv over 1 hour daily × 5, every 21 days",7.5 mg/m^2/day
same,Patients with dose limiting toxicities,"[1]; of 26 patients, 9 dosage levels",5 patients
same,recommended phase II dosage,[1]; ×5 q 21 days,7.5 mg/m^2/day
same,subjects with stable disease,[2]; 22 subjects evaluable,Four
same,duration of prolonged partial response,[2]; one patient,> 16 months
same,response per RECIST v1.0,"[2]; one subject, squamous cell carcinoma of the lung (NSCLC), dosage level 5.5, ten cycles",prolonged partial response
same,time after end of cycle 10 with partial response maintained,"[2]; recurrent NSCLC patient, 10 cycles, as of this writing",≥ 7 months
same,metabolism by UGT1A8,UGT1A8,extensively metabolized

# Source: article PMC2831464 (Clinical cancer research : an official journal of the …, 2010)
